Test system: HEK-293T
Test: Multiplex assay against HEK293T;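 for Population Tubulin-Different-Phenotype (%): share of the cells with healthy nuclei that show this phenotype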
Format: toxicity, cell-based
Conditions: human
In short: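 Live cells carried four stains from seeding: Hoechst33342, BioTracker Green Microtubule Cytoskeleton Dye, MitoTracker Red and Annexin V Alexa Fluor 680. They were imaged on a CQ1 microscope at 37°C and 5% CO2 after compound addition. Using CellPathfinder machine-learning gating, cells were split into Hoechst high-intensity objects or normal cells, normal cells into healthy, pyknosed or fragmented nuclei, and pyknosed cells into mitotic or apoptotic; tubulin, mitochondrial-mass and membrane-permeability phenotypes are per cents of healthy-nucleus cells.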

[1] = 12 h, 1 µM, compound concentration 1 uM, replicate 1
[2] = 12 h, 1 µM, compound concentration 1 uM, replicate 2
[3] = 12 h, 10 µM, compound concentration 10 uM, replicate 1
[4] = 12 h, 10 µM, compound concentration 10 uM, replicate 2
[5] = 24 h, 1 µM, compound concentration 1 uM, replicate 1
[6] = 24 h, 1 µM, compound concentration 1 uM, replicate 2
[7] = 24 h, 10 µM, compound concentration 10 uM, replicate 1
[8] = 24 h, 10 µM, compound concentration 10 uM, replicate 2

CNC(=O)Nc1ccc2c(c1)[C@@]1(CC2)OC(=O)N(CC(=O)N(Cc2ccc(F)cc2)[C@@H](C)C(F)(F)F)C1=O [A-486]
Population Apoptotic (%) [1]: 25% | Population Fragmented Nuclei (%) [1]: 17% | Population Healthy Nuclei (%) [1]: 47% | Population Hoechst High Intensity Objects (%) [1]: 15% | Population Membrane Permeable-Phenotype (%) [1]: 17% | Population Mitochondria Different-Phenotype (%) [1]: 15% | Population Mitotic Cells (%) [1]: 74% | Population Normal (%) [1]: 84% | Population Pyknosed Nuclei (%) [1]: 35% | Population Tubulin-Different-Phenotype (%) [1]: 48% | Total Cell Count [1]: 632 | Population Apoptotic (%) [2]: 12% | Population Fragmented Nuclei (%) [2]: 4% | Population Healthy Nuclei (%) [2]: 82% | Population Hoechst High Intensity Objects (%) [2]: 2% | Population Membrane Permeable-Phenotype (%) [2]: 29% | Population Mitochondria Different-Phenotype (%) [2]: 21% | Population Mitotic Cells (%) [2]: 87% | Population Normal (%) [2]: 97% | Population Pyknosed Nuclei (%) [2]: 13% | Population Tubulin-Different-Phenotype (%) [2]: 88% | Total Cell Count [2]: 1325 | Population Apoptotic (%) [3]: 14% | Population Fragmented Nuclei (%) [3]: 20% | Population Healthy Nuclei (%) [3]: 57% | Population Hoechst High Intensity Objects (%) [3]: 17% | Population Membrane Permeable-Phenotype (%) [3]: 7% | Population Mitochondria Different-Phenotype (%) [3]: 6% | Population Mitotic Cells (%) [3]: 85% | Population Normal (%) [3]: 82% | Population Pyknosed Nuclei (%) [3]: 22% | Population Tubulin-Different-Phenotype (%) [3]: 4% | Total Cell Count [3]: 510 | Population Apoptotic (%) [4]: 5% | Population Fragmented Nuclei (%) [4]: 9% | Population Healthy Nuclei (%) [4]: 85% | Population Hoechst High Intensity Objects (%) [4]: 1% | Population Membrane Permeable-Phenotype (%) [4]: 2% | Population Mitochondria Different-Phenotype (%) [4]: 8% | Population Mitotic Cells (%) [4]: 95% | Population Normal (%) [4]: 98% | Population Pyknosed Nuclei (%) [4]: 4% | Population Tubulin-Different-Phenotype (%) [4]: 13% | Total Cell Count [4]: 1787 | Population Apoptotic (%) [5]: 24% | Population Fragmented Nuclei (%) [5]: 12% | Population Healthy Nuclei (%) [5]: 73% | Population Hoechst High Intensity Objects (%) [5]: 10% | Population Membrane Permeable-Phenotype (%) [5]: 25% | Population Mitochondria Different-Phenotype (%) [5]: 11% | Population Mitotic Cells (%) [5]: 75% | Population Normal (%) [5]: 89% | Population Pyknosed Nuclei (%) [5]: 14% | Population Tubulin-Different-Phenotype (%) [5]: 67% | Total Cell Count [5]: 669 | Population Apoptotic (%) [6]: 6% | Population Fragmented Nuclei (%) [6]: 14% | Population Healthy Nuclei (%) [6]: 79% | Population Hoechst High Intensity Objects (%) [6]: 3% | Population Membrane Permeable-Phenotype (%) [6]: 36% | Population Mitochondria Different-Phenotype (%) [6]: 10% | Population Mitotic Cells (%) [6]: 93% | Population Normal (%) [6]: 96% | Population Pyknosed Nuclei (%) [6]: 5% | Population Tubulin-Different-Phenotype (%) [6]: 89% | Total Cell Count [6]: 1891 | Population Apoptotic (%) [7]: 33% | Population Fragmented Nuclei (%) [7]: 15% | Population Healthy Nuclei (%) [7]: 75% | Population Hoechst High Intensity Objects (%) [7]: 9% | Population Membrane Permeable-Phenotype (%) [7]: 8% | Population Mitochondria Different-Phenotype (%) [7]: 4% | Population Mitotic Cells (%) [7]: 66% | Population Normal (%) [7]: 90% | Population Pyknosed Nuclei (%) [7]: 9% | Population Tubulin-Different-Phenotype (%) [7]: 10% | Total Cell Count [7]: 551 | Population Apoptotic (%) [8]: 7% | Population Fragmented Nuclei (%) [8]: 25% | Population Healthy Nuclei (%) [8]: 72% | Population Hoechst High Intensity Objects (%) [8]: 2% | Population Membrane Permeable-Phenotype (%) [8]: 7% | Population Mitochondria Different-Phenotype (%) [8]: 2% | Population Mitotic Cells (%) [8]: 92% | Population Normal (%) [8]: 97% | Population Pyknosed Nuclei (%) [8]: 1% | Population Tubulin-Different-Phenotype (%) [8]: 13% | Total Cell Count [8]: 3041
